# ChEMBL document CHEMBL5058577, “EUbOPEN Chemogenomics Library 2 (Multiplex)” (2022)
# System: Fibroblast
# Test: Multiplex assay against human fibroblast
# Format: toxicity, cell-based
# Outline: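 With compound added, live cells were imaged on a CQ1 microscope at 37°C and 5% CO2; staining with Hoechst33342, BioTracker Green Microtubule Cytoskeleton Dye, MitoTracker Red and Annexin V Alexa Fluor 680 had been done at seeding. The CellPathfinder machine-learning gating scheme split cells into Hoechst high-intensity objects or normal cells, normal cells into healthy, pyknosed or fragmented nuclei, and pyknosed cells into mitotic or apoptotic. The tubulin, mitochondrial-mass and membrane-permeability phenotypes are per cents of healthy-nucleus cells.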
# [1] = 12 h, 1 µM, compound concentration 1 uM, replicate 1
# [2] = 12 h, 1 µM, compound concentration 1 uM, replicate 2
# [3] = 12 h, 10 µM, compound concentration 10 uM, replicate 1
# [4] = 12 h, 10 µM, compound concentration 10 uM, replicate 2
# [5] = 24 h, 1 µM, compound concentration 1 uM, replicate 1
# [6] = 24 h, 1 µM, compound concentration 1 uM, replicate 2
# [7] = 24 h, 10 µM, compound concentration 10 uM, replicate 1
# [8] = 24 h, 10 µM, compound concentration 10 uM, replicate 2
# [9] = 48 h, 1 µM, compound concentration 1 uM, replicate 1
# [10] = 48 h, 1 µM, compound concentration 1 uM, replicate 2
# [11] = 48 h, 10 µM, compound concentration 10 uM, replicate 1
# [12] = 48 h, 10 µM, compound concentration 10 uM, replicate 2
structure (smiles),measurement,setting,value
Nc1nc(-c2ccco2)c2cnn(Cc3ccccc3F)c2n1,Population Apoptotic (%),[1],50%
same,Population Fragmented Nuclei (%),[1],10%
same,Population Healthy Nuclei (%),[1],78%
same,Population Hoechst High Intensity Objects (%),[1],0%
same,Population Membrane Permeable-Phenotype (%),[1],1%
same,Population Mitochondria Different-Phenotype (%),[1],2%
same,Population Mitotic Cells (%),[1],50%
same,Population Normal (%),[1],99%
same,Population Pyknosed Nuclei (%),[1],11%
same,Population Tubulin-Different-Phenotype (%),[1],26%
same,Total Cell Count,[1],189
same,Population Apoptotic (%),[2],45%
same,Population Fragmented Nuclei (%),[2],31%
same,Population Healthy Nuclei (%),[2],50%
same,Population Hoechst High Intensity Objects (%),[2],6%
same,Population Membrane Permeable-Phenotype (%),[2],2%
same,Population Mitochondria Different-Phenotype (%),[2],5%
same,Population Mitotic Cells (%),[2],54%
same,Population Normal (%),[2],93%
same,Population Pyknosed Nuclei (%),[2],17%
same,Population Tubulin-Different-Phenotype (%),[2],42%
same,Total Cell Count,[2],144
same,Population Apoptotic (%),[3],54%
same,Population Fragmented Nuclei (%),[3],16%
same,Population Healthy Nuclei (%),[3],61%
same,Population Hoechst High Intensity Objects (%),[3],8%
same,Population Membrane Permeable-Phenotype (%),[3],0%
same,Population Mitochondria Different-Phenotype (%),[3],7%
same,Population Mitotic Cells (%),[3],45%
same,Population Normal (%),[3],91%
same,Population Pyknosed Nuclei (%),[3],21%
same,Population Tubulin-Different-Phenotype (%),[3],38%
same,Total Cell Count,[3],123
same,Population Apoptotic (%),[4],47%
same,Population Fragmented Nuclei (%),[4],39%
same,Population Healthy Nuclei (%),[4],44%
same,Population Hoechst High Intensity Objects (%),[4],10%
same,Population Membrane Permeable-Phenotype (%),[4],5%
same,Population Mitochondria Different-Phenotype (%),[4],13%
same,Population Mitotic Cells (%),[4],52%
same,Population Normal (%),[4],89%
same,Population Pyknosed Nuclei (%),[4],16%
same,Population Tubulin-Different-Phenotype (%),[4],51%
same,Total Cell Count,[4],147
same,Population Apoptotic (%),[5],50%
same,Population Fragmented Nuclei (%),[5],9%
same,Population Healthy Nuclei (%),[5],82%
same,Population Hoechst High Intensity Objects (%),[5],0%
same,Population Membrane Permeable-Phenotype (%),[5],0%
same,Population Mitochondria Different-Phenotype (%),[5],2%
same,Population Mitotic Cells (%),[5],50%
same,Population Normal (%),[5],100%
same,Population Pyknosed Nuclei (%),[5],7%
same,Population Tubulin-Different-Phenotype (%),[5],24%
same,Total Cell Count,[5],180
same,Population Apoptotic (%),[6],56%
same,Population Fragmented Nuclei (%),[6],29%
same,Population Healthy Nuclei (%),[6],53%
same,Population Hoechst High Intensity Objects (%),[6],6%
same,Population Membrane Permeable-Phenotype (%),[6],4%
same,Population Mitochondria Different-Phenotype (%),[6],5%
same,Population Mitotic Cells (%),[6],43%
same,Population Normal (%),[6],93%
same,Population Pyknosed Nuclei (%),[6],17%
same,Population Tubulin-Different-Phenotype (%),[6],37%
same,Total Cell Count,[6],139
same,Population Apoptotic (%),[7],70%
same,Population Fragmented Nuclei (%),[7],19%
same,Population Healthy Nuclei (%),[7],66%
same,Population Hoechst High Intensity Objects (%),[7],6%
same,Population Membrane Permeable-Phenotype (%),[7],1%
same,Population Mitochondria Different-Phenotype (%),[7],8%
same,Population Mitotic Cells (%),[7],29%
same,Population Normal (%),[7],93%
same,Population Pyknosed Nuclei (%),[7],14%
same,Population Tubulin-Different-Phenotype (%),[7],39%
same,Total Cell Count,[7],127
same,Population Apoptotic (%),[8],43%
same,Population Fragmented Nuclei (%),[8],43%
same,Population Healthy Nuclei (%),[8],44%
same,Population Hoechst High Intensity Objects (%),[8],8%
same,Population Membrane Permeable-Phenotype (%),[8],15%
same,Population Mitochondria Different-Phenotype (%),[8],5%
same,Population Mitotic Cells (%),[8],56%
same,Population Normal (%),[8],91%
same,Population Pyknosed Nuclei (%),[8],11%
same,Population Tubulin-Different-Phenotype (%),[8],46%
same,Total Cell Count,[8],147
same,Population Apoptotic (%),[9],45%
same,Population Fragmented Nuclei (%),[9],16%
same,Population Healthy Nuclei (%),[9],77%
same,Population Hoechst High Intensity Objects (%),[9],3%
same,Population Membrane Permeable-Phenotype (%),[9],2%
same,Population Mitochondria Different-Phenotype (%),[9],1%
same,Population Mitotic Cells (%),[9],54%
same,Population Normal (%),[9],96%
same,Population Pyknosed Nuclei (%),[9],6%
same,Population Tubulin-Different-Phenotype (%),[9],26%
same,Total Cell Count,[9],182
same,Population Apoptotic (%),[10],57%
same,Population Fragmented Nuclei (%),[10],41%
same,Population Healthy Nuclei (%),[10],48%
same,Population Hoechst High Intensity Objects (%),[10],6%
same,Population Membrane Permeable-Phenotype (%),[10],4%
same,Population Mitochondria Different-Phenotype (%),[10],9%
same,Population Mitotic Cells (%),[10],42%
same,Population Normal (%),[10],93%
same,Population Pyknosed Nuclei (%),[10],10%
same,Population Tubulin-Different-Phenotype (%),[10],37%
same,Total Cell Count,[10],147
same,Population Apoptotic (%),[11],80%
same,Population Fragmented Nuclei (%),[11],25%
same,Population Healthy Nuclei (%),[11],65%
same,Population Hoechst High Intensity Objects (%),[11],9%
same,Population Membrane Permeable-Phenotype (%),[11],0%
same,Population Mitochondria Different-Phenotype (%),[11],10%
same,Population Mitotic Cells (%),[11],20%
same,Population Normal (%),[11],90%
same,Population Pyknosed Nuclei (%),[11],9%
same,Population Tubulin-Different-Phenotype (%),[11],27%
same,Total Cell Count,[11],115
same,Population Apoptotic (%),[12],50%
same,Population Fragmented Nuclei (%),[12],50%
same,Population Healthy Nuclei (%),[12],38%
same,Population Hoechst High Intensity Objects (%),[12],5%
same,Population Membrane Permeable-Phenotype (%),[12],16%
same,Population Mitotic Cells (%),[12],50%
same,Population Normal (%),[12],94%
same,Population Pyknosed Nuclei (%),[12],10%
same,Population Tubulin-Different-Phenotype (%),[12],51%
same,Total Cell Count,[12],155
